Results gathered from unrelated publications.
Organism: Hepatitis C virus
Effect on: viral replication
Action: inhibitor

C=C1CC[C@H](O)C/C1=C/C=C1\CCC[C@]2(C)[C@@H]([C@H](C)/C=C/[C@H](C)C(C)C)CC[C@@H]12
EC50 (luciferase; BM4-5; GETYPE1B; 72 h; replicon): 12.8 µM

CC(C)(CO)C(=O)SCCOP(=O)(NCc1ccccc1)OC[C@H]1O[C@@H](n2cnc3c(=O)[nH]c(N)nc32)[C@](C)(O)[C@@H]1O (mixture of isomers)
EC50 (Huh-7; GETYPE1; replicon): 0.3 µM

COC(=O)N[C@H](C(=O)N1CCC[C@H]1c1ncc(-c2ccc(-c3ccc(-c4cnc([C@@H]5CCCN5C(=O)[C@@H](NC(=O)OC)C(C)C)[nH]4)cc3)cc2)[nH]1)C(C)C
EC50 (GETYPE2A; replicon): 0.000103 µM

CCC(=O)Nc1cc(C(=O)Nc2ccc(CN3CCN(C)CC3)c(C(F)(F)F)c2)ccc1OC
EC50 (qPCR; Huh7.5; GETYPE2A; 72 h): < 1.5 µM

C=C1/C(=C\C=C2/CCC[C@]3(C)[C@@H]([C@H](C)CCCC(C)(C)O)CC[C@@H]23)C[C@@H](O)C[C@@H]1O
EC50 (luciferase; BM4-5; GETYPE1B; 5 days; replicon): 1.1 µM

COc1nc(N)nc2c1ncn2[C@@H]1O[C@H](COP(=O)(N[C@@H](C)C(=O)OCC(C)(C)C)Oc2cccc3ccccc23)[C@@H](O)[C@@]1(C)O (some centres unmarked)
EC50 (GETYPE2A; 96 h; replicon): 0.0073 µM

C=C1CC[C@H](O)C/C1=C/C=C1\CCC[C@]2(C)[C@@H]([C@H](C)CCCC(C)C)CC[C@@H]12
EC50 (luciferase; BM4-5; GETYPE1B; 72 h; replicon): 6.1 µM

O=C1N[C@H]2[C@H](CS[C@H]2CCCCC(=O)N2CCC[C@@H]2C(=O)Nc2ccc(/C=C/c3ccc(NC(=O)[C@H]4CCCN4C(=O)Cc4ccccc4)cc3)cc2)N1
EC50 (GETYPE1B; replicon): > 10 µM

CCC(CC)COC(=O)[C@H](C)N[P@](=O)(OC[C@H]1O[C@@](C#N)(c2ccc3c(N)ncnn23)[C@H](O)[C@@H]1O)Oc1ccccc1
EC50 (Huh7.5; GETYPE3 GETYPE3A; replicon): 0.19 µM

O=c1oc2c(O)c(O)cc3c(=O)oc4c(O)c(O)cc1c4c23
EC50 (Huh-7; GETYPE2A; 48 h; replicon): ~60 µM

CN1CCN(C(c2ccccc2)c2ccc(Cl)cc2)CC1 (racemic)
EC50 (Huh-7.5.1; GETYPE2A; 48 h; replicon): 0.044 µM
